# Screening results from PubChem.
# SKKanGAS inh: blocks kanamycin growth of S. pyogenes SKKanGAS strain | BacTiter-Glo, 6 h | inhibition, % at 7.5 µM | 300,000 compounds, 1.3% hits | AID 1662;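 active means mean replicate score, as percent of positive control median, at least 50; inconclusive means mean below 50 but one replicate at or above 50; inactive means mean and every replicate below 50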;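 further: strain carries kanamycin resistance gene driven by streptokinase promoter and grows in 40 µg/ml kanamycin; loss of luminescence reflects streptokinase promoter inhibition or plain growth inhibition; 0% = median of DMSO wells and 100% = positive control at its reference dose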
# HIF activator: HIF pathway transcriptional activation. activation, % at 7.5 µM (by protocol). 300,000 compounds, 0.32% hits. U2OS HRE-luciferase reporter, luminescence; normalized: DMSO 0%, desferrioxamine 100%;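 active means mean activation of at least 10% of the iron chelator positive control signal, with at least half of replicates also reaching 10%; inconclusive means mean and replicate majority disagree about reaching 10%; inactive means mean and most replicates under 10%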
# CSC inhib: cancer stem cell inhibition; cancer stem cell-like cells viability, luminescence; inhibition, % at 7.5 µM; 300,000 compounds, 1.1% hits; in the data active means inhibition above about 75%; inconclusive means no clear call, values can overlap the other calls; tested in HMLE shEcad cells
# PfHsp90 yeast 2: reduces growth (ATP signal) of yeast expressing P. falciparum Hsp90; S. cerevisiae expressing PfHsp90, BacTiter-Glo ATP, 48 h; yeast lacking PDR1 and PDR3 efflux regulators; inhibition, % at 9.4 µM; 310,000 compounds, 0.32% hits;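 active means every replicate shows inhibition above about 80%, whatever the replicate mean, limit read from the data; inconclusive means mean inhibition reaches the set limit but some replicate falls short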;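 further: 0% = DMSO neutral controls and 100% = 20 µM radicicol positive controls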
# Beta cell apopt: blocks beta cell apoptosis | protection from apoptosis, % (concentration not given with the values) | INS-1E cytokine-induced death, ATP luminescence, 48 h; percent of positive-control rescue, neutral wells zero | 300,000 compounds, 0.8% hits;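 active means Every replicate reaches about 75%, or at least half do and their mean reaches it too, limit read from the data; inconclusive means At least half of replicates reach the limit but their mean does not; inactive means Under half of replicates reach the limit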;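 further: 0% = cytokine-treated negative control wells and 100% = positive control rescue; higher means more ATP so stronger rescue from cytokine killing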
# T cruzi repl: blocks replication of Trypanosoma cruzi; inhibition, % (concentration not given with the values); T. cruzi beta-gal in NIH3T3, luminescence, 90 h; 300,000 compounds, 1.4% hits;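 active means mean inhibition across valid replicates above about 55%, limit read from the data; inconclusive means mean below that limit but half or more replicates reach it; inactive means mean below it, under half of replicates reach it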;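 further: signal also drops with host cell toxicity which is not excluded here; 0% = plate median of DMSO wells and 100% = zero luminescence signal; higher percent means less beta-gal luminescence so fewer parasites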
#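 Material: NIH/3T3 host cells with β-galactosidase reporter T. cruzi; Input: 5,000 host fibroblasts per well; Medium: DMEM, 2% fetal bovine serum; Compound: 50 nL DMSO compound solution per well; Schedule: 3 h host attachment, then at least 90 h co-culture; Detection: luminescent β-galactosidase signal after 60 min lysis.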
# Starred values were filed as active, the others as inactive; u = inconclusive; x = no result given. Hits are enriched below; roughly 3.6% of the tested compounds scored in any of these assays.
SMILES,SKKanGAS inh,HIF activator,CSC inhib,PfHsp90 yeast 2,Beta cell apopt,T cruzi repl
CC(NC(=O)C1(c2cccs2)CCOCC1)c1ccccc1 (centres undefined),-4.0,0.5,x,-5.9,x,-0.7
CC(=O)N(C(C)=O)N1C(=O)/C(=C/c2ccc(Cl)cc2)SC1=S,-6.2,-0.1,29.1,113.9*,12.7,6.7
O=C(Nc1cccc(Cl)c1)O/N=C\c1ccncc1,1.7,x,-4.8,29.6,-6.9,-2.6
COc1ccc([N+](=O)[O-])c(OC)c1C(=O)NC(=O)Nc1nc(C)nc(C)n1,-1.5,-0.5,-5.2,9.5,-1.9,-14.9
Cc1ccc2c(=O)n3c(nc2c1)C(Cc1ccccc1)NC(=O)c1cc(Cl)ccc1-3 (centres undefined),x,x,x,x,-2.3,x
Cc1cccc(N2CCN(C(=O)c3cc4n(n3)C(C(F)(F)F)CC(c3ccco3)N4)CC2)c1C (centres undefined),u,-0.4,84.3*,-23.1,-3.0,24.1
Cc1ccc(NS(=O)(=O)c2cc([N+](=O)[O-])ccc2N/N=C/c2sc(N3CCOCC3)nc2-c2ccccc2)c(C)c1,8.7,0.2,8.4,-66.7,75.1*,7.0
Cc1ccc(C(=O)c2no[n+]([O-])c2C(=O)c2ccc(C)cc2)cc1,7.0,-0.2,36.1,128.1*,3.7,12.1
CCOc1ccc(NC(=O)c2sc3nc4n(c(=O)c3c2C)CCC4)cc1,7.6,-0.4,1.0,-18.9,0.6,-10.8
COc1cc(CNCCO)cc(Cl)c1OCc1ccc(Cl)cc1Cl,13.1,-0.4,6.7,15.3,108.3*,46.7
O=C(CCS(=O)(=O)c1ccccc1)N(CCCN1CCOCC1)c1nc2c(F)cccc2s1,11.5,1.9,x,10.2,-19.6,54.7*
CN1CCC(N(C)S(=O)(=O)c2ccc(NC(=O)COc3cccc(Cl)c3)cc2)CC1,8.0,-0.9,-3.3,15.7,-0.7,55.9*
COc1ccc(C(=O)/C=C/C(=O)N(CC(=O)NC2CCCCC2)Cc2ccc(F)cc2)c(O)c1,20.5,-7.9,x,-57.3,x,58.8*
N#Cc1c(NC(=O)/C=C/C(=O)O)sc2c1CCN(Cc1ccccc1)C2,-2.1,-12.0,-4.2,-7.8,-3.5,-6.6
C/C(=N\Nc1cc(C)nc(-c2ccccc2O)n1)c1ccccc1O,73.8*,-0.1,80.4*,20.0,-1.7,34.8
Cc1ccccc1C(=O)N1CCN(c2ccc(NC(=O)c3cccnc3)cc2)CC1,-8.5,0.1,-3.0,-16.8,74.8*,-5.7
CCOC(=O)C1(CCOC)CCN(C/C=C/c2ccccc2OC)CC1,-0.6,0.5,-1.3,19.6,19.4,-5.0
CCCCC(CC)C(=O)Oc1ccc(O)c(C(C)(C)C)c1 (centres undefined),61.0*,-0.4,-5.7,6.0,12.8,-8.8
COc1cc(CN2CCCC(CO)(Cc3cccc(Cl)c3)C2)cc2c1OCO2 (centres undefined),-6.0,-1.0,23.7,-6.4,15.2,55.5*
CCCC(=O)N1CCN(c2ccc(NC(=O)c3ccc([N+](=O)[O-])o3)cc2Cl)CC1,3.2,-5.1,x,-49.2,x,56.6*
CNC[C@H](Cc1ccccc1)NC[C@@H](Cc1cccc2ccccc12)NCCc1ccc(C)cc1,94.5*,0.7,108.1*,3.2,106.8*,48.0
CC(=O)NC1CCCc2c1cnn2-c1ccc(C(C)(C)C)cc1 (centres undefined),-2.6,1.1,-16.2,-21.7,0.0,-0.7
COc1ccc(-n2c(-c3ccc(Cl)cc3)c[n+]3c2CCCCC3)cc1,12.8,-0.5,20.4,-0.5,125.2*,54.3
NS(=O)(=O)c1cnccc1Oc1cccc(Cl)c1,5.3,0.2,-0.7,5.5,x,-9.9
CCN1CCN(c2ccc(S(=O)(=O)N3CCCCC3)cc2NC(=O)c2ccc(C)o2)CC1,3.2,-0.3,-13.1,-0.6,7.7,54.6*
SMILES,SKKanGAS inh,HIF activator,CSC inhib,PfHsp90 yeast 2,Beta cell apopt,T cruzi repl
O=C(N/N=C/c1cc([N+](=O)[O-])ccc1O)C(O)(c1ccccc1)c1ccccc1,50.6*,-18.8,17.5,1.7,x,3.7
CC(=O)c1cccc(OCC(=O)N(C)CC(=O)NCc2ccco2)c1,x,x,-20.6,7.5,1.6,x
CC(C)n1nc(C(=O)Nc2nc3ccc(S(C)(=O)=O)cc3s2)c2ccccc2c1=O,-2.4,0.0,-7.3,11.1,8.2,-12.1
Cc1ccc(CNc2ccc3c(c2)OCO3)cc1,-7.7,0.7,23.1,14.9,-4.0,81.9*
CCn1c2c(c(=N)c3c1CCC3)CCCC2,0.3,0.1,-10.2,x,12.6,-3.2
CCC1Oc2ccc(C)cc2N(CC(=O)N(Cc2cccnc2)Cc2ccc(C)o2)C1=O (centres undefined),10.6,-0.1,-11.0,2.2,9.9,57.1*
c1ccc(CN2CCC(CNc3ncnc4ccccc34)C2)cc1 (centres undefined),x,x,x,7.5,x,x
C#CCOCCOCCOCCNc1nc(N2CCN(C(=O)CCCCCCCCCCNC(=O)Cn3cc(CCCCCN)nn3)CC2)nc(N2CCN(C(=O)CCCCCCCCCCNC(=O)Cn3cc(C[C@@H](C)O)nn3)CC2)n1,x,x,-28.9,-12.9,10.2,x
CCCCN(C(=O)c1ccc(-n2nc(C)cc2C)cc1)c1c(N)n(CCC)c(=O)[nH]c1=O,x,x,x,9.0,x,x
CCOc1cc(C)c(C(C)C)cc1S(=O)(=O)n1cnc(C)c1,-9.2,1.4,-2.0,8.5,2.9,55.3*
Cc1nc(=S)c2c([nH]1)-c1ccccc1CC21CCCCC1,100.1*,0.4,4.4,10.2,5.2,52.5
CCOCc1nnc(NC(=O)c2c(-c3ccccc3)noc2C)s1,-0.7,0.6,x,10.1,x,-8.6
C=C(C)[C@@H]1CC=C(CN2CCN(Cc3ccccc3)CC2)CC1,0.8,-0.2,22.2,-9.2,3.0,38.9
CCOC(=O)[C@@H]1[C@H]2COc3cc(OC)ccc3[C@H]2N2C(=O)N(c3ccc(C)cc3)C(=O)[C@]12C,x,x,-11.3,16.8,-1.8,x
O=C(Nc1nc(-c2ccccn2)cs1)c1ccc(-c2ccccc2F)o1,x,x,x,96.1*,33.8,x
N/C(=N\OC(=O)c1ccccc1F)c1cccc([N+](=O)[O-])c1,-2.4,2.4,17.3,9.6,-0.4,-10.1
O=C(/C=C/c1ccc(F)cc1)NC(=S)Nc1ccccc1O,-5.0,0.9,7.4,-36.0,6.3,-15.7
COCc1ccc(C(=O)N2CCCC(CCC(=O)NCc3ccccc3F)C2)o1 (centres undefined),2.2,u,16.8,3.5,-0.4,3.6
Cc1cc(C(=O)N/N=C/c2ccc(-c3ccccc3Cl)o2)n[nH]1,-5.7,1.8,22.0,12.1,-3.7,62.4*
Cc1ccc(C)c(NC(=S)N(CCc2nc3cc(C)c(C)cc3[nH]2)Cc2cccnc2)c1,-1.8,-0.2,14.3,-12.1,-11.5,65.6*
CC(=O)Nc1nc(S(=O)(=O)c2ccc(C)cc2)c(Cl)s1,-2.5,0.3,x,-81.0,-5.2,-0.7
CCOC(=O)/C(=C/c1ccc(OC(=O)c2ccncc2)cc1)C(C)=O,x,-0.8,12.0,-67.0,-6.8,-12.1
CC12CCC(C(=O)Nc3ccccc3Cl)(C(Br)C1=O)C2(C)C (centres undefined),-7.3,0.4,-10.2,1.7,-6.7,16.9
CCOC(=O)c1cc2c(=O)n3ccccc3nc2n(C(C)C)c1=NC(=O)c1c(-c2c(F)cccc2Cl)noc1C,27.1,0.1,63.2,-19.8,5.5,58.3*
Cc1cccc(NC(=S)N(CCc2nc3cc(C)c(C)cc3[nH]2)Cc2cccnc2)c1,-4.1,-0.1,x,x,x,79.4*
